Experimental data taken from ChEMBL document CHEMBL1158482, “Dopamine D2, D3, and D4 selective phenylpiperazines as molecular probes to explore the origins of subtype specific receptor binding” (J Med Chem, 2009).

Legend:
Type in all cases: cell-based
[1] = Displacement of [3H]spiperone from human cloned dopamine D2L receptor D3.32E mutant expressed in HEK293 cells
In short: (§1)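 Wild-type or mutant receptor cDNA transiently transfected into HEK-293 cells (CaHPO4 or TransIT-293), grown in MEM with 10% FBS at 37 °C, 5% CO2, harvested 48 h post-transfection. Membranes prepared by homogenization and spin at 50000g.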

HEK293 [2] = assay: Selectivity ratio of Ki for human cloned dopamine D3 receptor V2.61F/FV3.28,3.29LM mutant to Ki for wild type human cloned dopamine D3 receptor expressed in HEK293 cells
In short: (§2)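 Wild-type or mutant receptor cDNA transiently transfected into HEK-293 cells, which were grown in MEM with 10% FBS at 37 °C and 5% CO2 and harvested 48 h after transfection. Membranes were homogenised and pelleted at 50000g. Competition against [3H]spiperone (0.1-0.7 nM final) used 20-200 μg/mL protein. Ki was derived from EC50, 2-18 independent experiments in triplicate. Ratios are mutant Ki over wild-type Ki.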

D(3) dopamine receptor [3] = target: D(3) dopamine receptor (Homo sapiens, UniProt P35462, V87F); assay: Displacement of [3H]spiperone from human cloned dopamine D3 receptor V2.61F mutant expressed in HEK293 cells
HEK293 [4] = assay: Selectivity ratio of Ki for human cloned dopamine D2L receptor D3.32E mutant to Ki for wild type human cloned dopamine D2L receptor expressed in HEK293 cells; in short: as §2
CHO [5] = assay: Selectivity ratio of Ki for human cloned dopamine D2L receptor to Ki for human cloned dopamine D3 receptor expressed in CHO cells
[6] = Displacement of [3H]spiperone from human cloned dopamine D2L receptor V2.61F mutant expressed in HEK293 cells; in short: as §1
HEK293 [7] = assay: Selectivity ratio of Ki for human cloned dopamine D3 receptor FV3.28,3.29LM mutant to Ki for wild type human cloned dopamine D3 receptor expressed in HEK293 cells; in short: as §2
D(3) dopamine receptor [8] = target: D(3) dopamine receptor (Homo sapiens, UniProt P35462, F106L/V107M/V87F); assay: Displacement of [3H]spiperone from human cloned dopamine D3 receptor V2.61F/FV3.28,3.29LM mutant expressed in HEK293 cells
D(3) dopamine receptor [9] = target: D(3) dopamine receptor (Homo sapiens, UniProt P35462, D110E); assay: Displacement of [3H]spiperone from human cloned dopamine D3 receptor D3.32E mutant expressed in HEK293 cells
HEK293 [10] = assay: Selectivity ratio of Ki for human cloned dopamine D3 receptor H6.55A mutant to Ki for wild type human cloned dopamine D3 receptor expressed in HEK293 cells; in short: as §2
HEK293 [11] = assay: Selectivity ratio of Ki for human cloned dopamine D2L receptor V2.61F/FV3.28,3.29LM mutant to Ki for wild type human cloned dopamine D2L receptor expressed in HEK293 cells; in short: as §2
HEK293 [12] = assay: Selectivity ratio of Ki for human cloned dopamine D3 receptor L2.64F mutant to Ki for wild type human cloned dopamine D3 receptor expressed in HEK293 cells; in short: as §2
HEK293 [13] = assay: Selectivity ratio of Ki for human cloned dopamine D3 receptor V180E/S182I mutant to Ki for wild type human cloned dopamine D3 receptor expressed in HEK293 cells; in short: as §2
[14] = Displacement of [3H]spiperone from human cloned dopamine D2L receptor H6.55A mutant expressed in HEK293 cells; in short: as §1
HEK293 [15] = assay: Selectivity ratio of Ki for human cloned dopamine D2L receptor H6.55A mutant to Ki for wild type human cloned dopamine D2L receptor expressed in HEK293 cells; in short: as §2
D(4) dopamine receptor [16] = target: T1, D(4) dopamine receptor (Homo sapiens, UniProt P21917); assay: Displacement of [3H]spiperone from wild type human cloned dopamine D4 receptor expressed in HEK293 cells
T1 sequence (P21917 whole entry): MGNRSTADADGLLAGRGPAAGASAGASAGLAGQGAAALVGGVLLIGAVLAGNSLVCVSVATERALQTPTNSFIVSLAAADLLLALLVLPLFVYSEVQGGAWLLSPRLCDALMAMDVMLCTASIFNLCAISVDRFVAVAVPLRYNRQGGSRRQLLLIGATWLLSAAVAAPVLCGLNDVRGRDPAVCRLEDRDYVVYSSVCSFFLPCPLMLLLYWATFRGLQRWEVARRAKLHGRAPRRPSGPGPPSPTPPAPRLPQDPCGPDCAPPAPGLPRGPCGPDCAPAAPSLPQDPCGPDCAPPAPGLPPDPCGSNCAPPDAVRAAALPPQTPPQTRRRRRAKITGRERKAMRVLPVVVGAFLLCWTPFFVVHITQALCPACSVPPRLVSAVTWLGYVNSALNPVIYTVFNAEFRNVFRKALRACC

D(3) dopamine receptor [17] = target: T2, D(3) dopamine receptor (Homo sapiens, UniProt P35462); assay: Displacement of [3H]spiperone from human cloned dopamine D3 receptor L2.64F mutant expressed in HEK293 cells
D(3) dopamine receptor [18] = target: T2, D(3) dopamine receptor; assay: Displacement of [3H]spiperone from human cloned dopamine D3 receptor FV3.28,3.29LM mutant expressed in HEK293 cells
HEK293 [19] = assay: Selectivity ratio of Ki for human cloned dopamine D2L receptor E181V/I183S mutant to Ki for wild type human cloned dopamine D2L receptor expressed in HEK293 cells; in short: as §2
HEK293 [20] = assay: Selectivity ratio of Ki for human cloned dopamine D2L receptor L2.64F mutant to Ki for wild type human cloned dopamine D2L receptor expressed in HEK293 cells; in short: as §2
HEK293 [21] = assay: Selectivity ratio of Ki for human cloned dopamine D2L receptor H6.55F mutant to Ki for wild type human cloned dopamine D2L receptor expressed in HEK293 cells; in short: as §2
D(3) dopamine receptor [22] = target: D(3) dopamine receptor (Homo sapiens, UniProt P35462, H349A); assay: Displacement of [3H]spiperone from human cloned dopamine D3 receptor H6.55A mutant expressed in HEK293 cells
D(2) dopamine receptor [23] = target: T3, D(2) dopamine receptor (Homo sapiens, UniProt P14416); assay: Displacement of [3H]spiperone from wild type human cloned dopamine D2L receptor expressed in HEK293 cells
[24] = Displacement of [3H]spiperone from human cloned dopamine D2L receptor L2.64F mutant expressed in HEK293 cells; in short: as §1
HEK293 [25] = assay: Selectivity ratio of Ki for human cloned dopamine D2L receptor FV3.28,3.29LM mutant to Ki for wild type human cloned dopamine D2L receptor expressed in HEK293 cells; in short: as §2
CHO [26] = assay: Selectivity ratio of Ki for human cloned dopamine D2L receptor to Ki for human cloned dopamine D4 receptor expressed in CHO cells
D(3) dopamine receptor [27] = target: D(3) dopamine receptor (Homo sapiens, UniProt P35462, S182I/V180E); assay: Displacement of [3H]spiperone from human cloned dopamine D3 receptor V180E/S182I mutant expressed in HEK293 cells
D(2) dopamine receptor [28] = target: D(2) dopamine receptor (Homo sapiens, UniProt P14416, E181V/I183S); assay: Displacement of [3H]spiperone from human cloned dopamine D2L receptor E181V/I183S mutant expressed in HEK293 cells; in short: as §2
[29] = Displacement of [3H]spiperone from human cloned dopamine D2L receptor H6.55F mutant expressed in HEK293 cells; in short: as §1
D(3) dopamine receptor [30] = target: T2, D(3) dopamine receptor; assay: Displacement of [3H]spiperone from wild type human cloned dopamine D3 receptor expressed in HEK293 cells
[31] = Displacement of [3H]spiperone from human cloned dopamine D2L receptor FV3.28,3.29LM mutant expressed in HEK293 cells; in short: as §1
D(2) dopamine receptor [32] = target: T3, D(2) dopamine receptor; assay: Displacement of [3H]spiperone from human cloned dopamine D2L receptor expressed in CHO cells
HEK293 [33] = assay: Selectivity ratio of Ki for human cloned dopamine D2L receptor V2.61F mutant to Ki for wild type human cloned dopamine D2L receptor expressed in HEK293 cells; in short: as §2
D(4) dopamine receptor [34] = target: T1, D(4) dopamine receptor; assay: Displacement of [3H]spiperone from human cloned dopamine D4 receptor expressed in CHO cells
In short: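 Membranes from CHO cells stably expressing human D4 (Bmax 700-1800 fmol/mg). Curves fit by nonlinear regression, sigmoid model giving IC50 and slope; Ki ± SEM from 2-9 experiments in triplicate.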

D(3) dopamine receptor [35] = target: T2, D(3) dopamine receptor; assay: Displacement of [3H]spiperone from human cloned dopamine D3 receptor expressed in CHO cells
HEK293 [36] = assay: Selectivity ratio of Ki for human cloned dopamine D3 receptor V2.61F mutant to Ki for wild type human cloned dopamine D3 receptor expressed in HEK293 cells; in short: as §2
[37] = Displacement of [3H]spiperone from human cloned dopamine D2L receptor V2.61F/FV3.28,3.29LM mutant expressed in HEK293 cells; in short: as §1
HEK293 [38] = assay: Selectivity ratio of Ki for human cloned dopamine D3 receptor D3.32E mutant to Ki for wild type human cloned dopamine D3 receptor expressed in HEK293 cells; in short: as §2

T2 sequence (P35462 whole entry): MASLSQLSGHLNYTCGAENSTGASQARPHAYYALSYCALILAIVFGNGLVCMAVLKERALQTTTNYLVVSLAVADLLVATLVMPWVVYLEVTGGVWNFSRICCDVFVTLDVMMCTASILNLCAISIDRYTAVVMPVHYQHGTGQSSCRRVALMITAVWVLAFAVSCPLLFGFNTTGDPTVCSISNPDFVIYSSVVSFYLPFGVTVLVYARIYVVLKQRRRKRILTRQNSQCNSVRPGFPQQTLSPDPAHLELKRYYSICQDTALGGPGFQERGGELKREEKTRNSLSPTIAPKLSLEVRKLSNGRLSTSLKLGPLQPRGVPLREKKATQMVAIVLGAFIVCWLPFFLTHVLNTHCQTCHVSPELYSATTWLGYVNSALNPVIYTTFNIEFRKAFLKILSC
T3 sequence (P14416 whole entry): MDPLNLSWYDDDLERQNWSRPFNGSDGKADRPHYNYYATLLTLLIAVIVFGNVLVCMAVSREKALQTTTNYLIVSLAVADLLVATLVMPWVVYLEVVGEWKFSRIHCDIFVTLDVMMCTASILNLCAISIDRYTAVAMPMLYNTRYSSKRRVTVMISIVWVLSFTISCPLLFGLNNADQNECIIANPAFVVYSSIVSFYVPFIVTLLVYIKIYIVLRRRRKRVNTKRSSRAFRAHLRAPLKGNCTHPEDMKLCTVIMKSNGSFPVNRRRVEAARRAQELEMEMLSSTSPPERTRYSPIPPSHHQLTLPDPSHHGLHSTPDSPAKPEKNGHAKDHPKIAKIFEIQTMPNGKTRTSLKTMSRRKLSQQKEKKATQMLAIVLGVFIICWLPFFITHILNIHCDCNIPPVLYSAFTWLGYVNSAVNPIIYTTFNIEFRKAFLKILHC
Chain of D(2) dopamine receptor (Homo sapiens, UniProt P14416, E181V/I183S) (P14416 whole entry E181V/I183S): as the sequence (P14416 whole entry) above, with E181V, I183S counted along it
Chain of D(3) dopamine receptor (Homo sapiens, UniProt P35462, F106L/V107M/V87F) (P35462 as listed by the source V87F/F106L/V107M): as the sequence (P35462 whole entry) above, with G9S, V87F, F106L, V107M counted along it
Chain of D(3) dopamine receptor (Homo sapiens, UniProt P35462, D110E) (P35462 as listed by the source D110E): as the sequence (P35462 whole entry) above, with G9S, D110E counted along it
Chain of D(3) dopamine receptor (Homo sapiens, UniProt P35462, V87F) (P35462 as listed by the source V87F): as the sequence (P35462 whole entry) above, with G9S, V87F counted along it
Chain of D(3) dopamine receptor (Homo sapiens, UniProt P35462, H349A) (P35462 as listed by the source H349A): as the sequence (P35462 whole entry) above, with G9S, H349A counted along it
Chain of D(3) dopamine receptor (Homo sapiens, UniProt P35462, S182I/V180E) (P35462 as listed by the source V180E/S182I): as the sequence (P35462 whole entry) above, with G9S, V180E, S182I counted along it

| SMILES | Ki [1] [nM] | Ratio Ki (HEK293 [2]) | Ki (D(3) dopamine receptor [3]) [nM] | Ratio Ki (HEK293 [4]) | Ratio Ki (CHO [5]) | Ki [6] [nM] | Ratio Ki (HEK293 [7]) | Ki (D(3) dopamine receptor [8]) [nM] | Ki (D(3) dopamine receptor [9]) [nM] | Ratio Ki (HEK293 [10]) | Ratio Ki (HEK293 [11]) | Ratio Ki (HEK293 [12]) | Ratio Ki (HEK293 [13]) | Ki [14] [nM] | Ratio Ki (HEK293 [15]) | Ki (D(4) dopamine receptor [16]) [nM] | Ki (D(3) dopamine receptor [17]) [nM] | Ki (D(3) dopamine receptor [18]) [nM] | Ratio Ki (HEK293 [19]) | Ratio Ki (HEK293 [20]) | further results |
| --- | --- | --- | --- | --- | --- | --- | --- | --- | --- | --- | --- | --- | --- | --- | --- | --- | --- | --- | --- | --- | --- |
| CSc1ccccc1N1CCN(CCCCNC(=O)c2cc3ccccn3n2)CC1 | 1300 | 80 | 230 | 34 | 46 | 130 | 36 | 18 | 0.5 | 1.3 | 0.7 | 66 | 1.5 | 11 | 0.3 | 310 | 58 | 33 | 3.4 | 3 | Ratio Ki (HEK293 [21]): 4.3; Ki (D(3) dopamine receptor [22]): 0.76 nM; Ki (D(2) dopamine receptor [23]): 37 nM; Ki [24]: 120 nM; Ratio Ki (HEK293 [25]): 1.8; Ratio Ki (CHO [26]): 0.25; Ki (D(3) dopamine receptor [27]): 40 nM; Ki (D(2) dopamine receptor [28]): 130 nM; Ki [29]: 160 nM; Ki (D(3) dopamine receptor [30]): 160 nM; Ki [31]: 65 nM; Ki (D(2) dopamine receptor [32]): 16 nM; Ratio Ki (HEK293 [33]): 3.4; Ki (D(4) dopamine receptor [34]): 65 nM; Ki (D(3) dopamine receptor [35]): 0.35 nM |
| COc1ccccc1N1CCN(Cc2cc3ccccn3n2)CC1 | 1500 | 0.07 | 2300 | 4.4 | 0.23 | 94 | 0.06 | 51 | 680 | 0.08 | 0.15 | 0.9 | 0.44 | 63 | 0.18 | 2.3 | 720 | 44 | 10.5 | 1.8 | Ratio Ki (HEK293 [36]): 3; Ki [37]: 54 nM; Ratio Ki (HEK293 [21]): 1.2; Ki (D(3) dopamine receptor [22]): 61 nM; Ki (D(2) dopamine receptor [23]): 350 nM; Ki [24]: 610 nM; Ratio Ki (HEK293 [25]): 0.13; Ratio Ki (CHO [26]): 230; Ki (D(3) dopamine receptor [27]): 340 nM; Ki (D(2) dopamine receptor [28]): 3600 nM; Ratio Ki (HEK293 [38]): 0.9; Ki [29]: 590 nM; Ki (D(3) dopamine receptor [30]): 770 nM; Ki [31]: 46 nM; Ki (D(2) dopamine receptor [32]): 280 nM; Ratio Ki (HEK293 [33]): 0.27; Ki (D(4) dopamine receptor [34]): 1.2 nM; Ki (D(3) dopamine receptor [35]): 1200 nM |
